Measured values as given in ChEMBL document CHEMBL4152391, “Bile Acid Oligomers and Their Combination with Antibiotics To Combat Bacterial Infections” (J Med Chem, 2018).
≈ marks a conversion by molar mass, not a printed value. Calls of active or inactive are those of the source. No cut-off for these calls is given here.

Key:
[1] = tested on: Staphylococcus aureus; assay: Antibacterial activity against Staphylococcus aureus ATCC 29213 assessed as disruption of cell membrane at 0.5 times MIC after 18 hrs by scanning electron microscopic method; format: functional, organism-based
Method in brief: (§1)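 Bacterial suspension (5x10^5 cfu/mL) exposed to compound at 0.5x and 1x MIC for 18 h at 37 °C alongside untreated control; centrifuged 10,000 rpm 10 min, pellets washed twice in normal saline, then processed for scanning electron microscopy.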

[2] = tested on: Staphylococcus aureus; assay: Antibacterial activity against methicillin/ciprofloxacin-resistant Staphylococcus aureus ATCC 2673 clinical isolate at 5 to 100 ug after 18 hrs by agar disk-diffusion method; format: functional
Method in brief: (§2)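 CLSI agar disk diffusion: 5 to 100 µg compound loaded on 6 mm sterile paper disks, dried, placed on Mueller Hinton agar lawned with McFarland 0.5 bacterial suspension; cefotaxime positive and DMSO solvent controls run alongside; 18 h at 37 °C, inhibition zone diameter read to nearest whole mm.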

[3] = tested on: Staphylococcus aureus; assay: Antibacterial activity against Staphylococcus aureus ATCC 29213 assessed as shriveling at 0.5 times MIC after 18 hrs by scanning electron microscopic method; format: functional, organism-based; method in brief: as §1
[4] = tested on: HEK293; assay: Cytotoxicity against HEK293 cells assessed as decrease in cell viability at 1 to 200 uM after 24 hrs by Alamar Blue assay; format: cell-based; settings: human, hek293, 24 h
Method in brief: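 HEK293 cells in DMEM HG, 10% FBS, 1% pen-strep, 37 °C 5% CO2, passage under 30, used at 80% confluency; seeded 1×10^4/well, after 24 h washed and treated 24 h with 1–200 µM in complete medium; alamar blue (0.15 mg/mL) added for 4 h, absorbance 570 and 600 nm; viability relative to untreated cells as 100%.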

[5] = tested on: Staphylococcus aureus; assay: Potentiation of cefotaxime-induced antibacterial activity against Staphylococcus aureus ATCC 29213 assessed as FICI index at 2 ug/ml after 18 hrs by checkerboard microdilution method relative to control; format: functional
Method in brief: (§3)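 Checkerboard microdilution: 5x10^5 cfu/mL bacteria exposed to twofold serial dilutions of compound and antibiotic, alone and combined (0.03–32 µg/mL), 18 h at 37 °C. ΣFIC: ≤0.5 synergy; >0.5–1 additive; >1–4 indifferent; >4 antagonism.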

[6] = tested on: Staphylococcus aureus; assay: Antibacterial activity against methicillin/ciprofloxacin-resistant Staphylococcus aureus ATCC 2673 clinical isolate after 18 hrs by broth microdilution method; format: functional, organism-based; settings: ATCC 2673, 18 h
Method in brief: (§4)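 Broth microdilution per CLSI for water-insoluble agents: twofold serial dilutions made in DMSO at 100x final, diluted in Mueller Hinton broth to 1% final DMSO; 5x10^5 cfu/mL bacteria exposed 18 h at 37 °C with positive, growth and sterility controls. MIC = lowest concentration giving complete growth inhibition (turbidity and XTT reduction); IC50 from OD600 dose-response inflection point.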

[7] = tested on: Staphylococcus aureus; assay: Potentiation of ciprofloxacin-induced antibacterial activity against Staphylococcus aureus ATCC 29213 assessed as FICI index at 2 ug/ml after 18 hrs by checkerboard microdilution method relative to control; format: functional; method in brief: as §3
[8] = tested on: Staphylococcus aureus; assay: Antibiofilm activity against Staphylococcus aureus ATCC 29213 after 18 hrs by XTT-menadione assay; format: functional
Method in brief: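 Biofilms grown 24 h at 37 °C from suspension at OD600 0.1 in tryptic soy broth with 1% glucose, washed twice with saline, exposed 18 h at 37 °C to twofold serial dilutions; growth and sterility controls. Read by XTT (0.5 mg/mL)–menadione (10 µM) in MHB, 1 h dark at 37 °C, absorbance 450 nm; MBIC50 and MBIC100 = 50% and 100% inhibition.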

[9] = tested on: Staphylococcus aureus; assay: Antibacterial activity against Staphylococcus aureus ATCC 29213 after 18 hrs by broth microdilution method; format: functional, organism-based; settings: ATCC 29213, 18 h; method in brief: as §4
[10] = tested on: Pseudomonas aeruginosa; assay: Antibacterial activity against Pseudomonas aeruginosa at 5 to 100 ug after 18 hrs by agar disk-diffusion method; format: functional, organism-based
Method in brief: (§5)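 Agar disk diffusion per CLSI: compound loaded on sterile 6 mm paper disks, dried, placed on Mueller Hinton agar lawned with bacteria at McFarland 0.5; cefotaxime positive and DMSO solvent controls; 37 °C for 18 h; zone of inhibition diameter measured to nearest whole mm.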

[11] = tested on: Staphylococcus aureus; assay: Potentiation of amikacin-induced antibacterial activity against Staphylococcus aureus ATCC 29213 assessed as decrease in […] at 2 ug/ml after 18 hrs by checkerboard microdilution method relative to control; format: functional; method in brief: as §3
[12] = tested on: Staphylococcus aureus; assay: Potentiation of vancomycin-induced antibacterial activity against Staphylococcus aureus ATCC 29213 assessed as decrease in […] at 2 ug/ml after 18 hrs by checkerboard microdilution method relative to control; format: functional; method in brief: as §3
[13] = tested on: Staphylococcus aureus; assay: Antibacterial activity against methicillin/ciprofloxacin/chloramphenicol-resistant Staphylococcus aureus ATCC 1704 clinical isolate at 5 to 100 ug after 18 hrs by agar disk-diffusion method; format: functional; method in brief: as §2
[14] = tested on: Candida albicans; assay: Antifungal activity against Candida albicans ATCC 90028 at 30 ug after 24 hrs by agar disk-diffusion method; format: functional; settings: ATCC 90028, 24 h, read-out: DIZ
Method in brief: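 Candida disk diffusion on MHA with 2% glucose and 0.5 µg/mL methylene blue, following CLSI antifungal guidance; paper disks loaded with compound; incubated 37 °C for 24 h; zone of inhibition diameter read.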

[15] = tested on: Staphylococcus aureus; assay: Antibacterial activity against methicillin/ciprofloxacin/chloramphenicol-resistant Staphylococcus aureus ATCC 1704 clinical isolate after 18 hrs by broth microdilution method; format: functional, organism-based; settings: ATCC 1704, 18 h; method in brief: as §4
[16] = tested on: Staphylococcus aureus; assay: Antibacterial activity against Staphylococcus aureus ATCC 29213 assessed as bleb formation at 0.5 times MIC after 18 hrs by scanning electron microscopic method; format: functional, organism-based; method in brief: as §1
[17] = tested on: Staphylococcus aureus; assay: Potentiation of amikacin-induced antibacterial activity against Staphylococcus aureus ATCC 29213 assessed as FICI index at 2 ug/ml after 18 hrs by checkerboard microdilution method relative to control; format: functional; method in brief: as §3
[18] = tested on: Staphylococcus aureus; assay: Antibacterial activity against Staphylococcus aureus ATCC 29213 at 30 ug after 18 hrs by agar disk-diffusion method; format: functional; settings: ATCC 29213, 18 h, read-out: DIZ; method in brief: as §5
[19] = tested on: Staphylococcus aureus; assay: Potentiation of ciprofloxacin-induced antibacterial activity against Staphylococcus aureus ATCC 29213 assessed as decrease in […] at 2 ug/ml after 18 hrs by checkerboard microdilution method relative to control; format: functional; method in brief: as §3
[20] = tested on: Staphylococcus aureus; assay: Potentiation of cefotaxime-induced antibacterial activity against Staphylococcus aureus ATCC 29213 assessed as decrease in cefotaxime MIC at 2 ug/ml after 18 hrs by checkerboard microdilution method relative to control; format: functional; method in brief: as §3
[21] = tested on: Staphylococcus aureus; assay: Potentiation of vancomycin-induced antibacterial activity against Staphylococcus aureus ATCC 29213 assessed as FICI index at 2 ug/ml after 18 hrs by checkerboard microdilution method relative to control; format: functional; method in brief: as §3
[22] = tested on: Escherichia coli; assay: Antibacterial activity against Escherichia coli ATCC 25922 at 5 to 100 ug after 18 hrs by agar disk-diffusion method; format: functional, organism-based; method in brief: as §5

Q: What does the source list for `C[C@H](CCC(=O)NCCNCCNC(=O)CC[C@@H](C)[C@H]1CC[C@H]2[C@@H]3[C@H](O)C[C@@H]4C[C@H](O)CC[C@]4(C)[C@H]3C[C@H](O)[C@]12C)[C@H]1CC[C@H]2[C@@H]3[C@H](O)C[C@@H]4C[C@H](O)CC[C@]4(C)[C@H]3C[C@H](O)[C@]12C`?
A: Activity [1]: Active; diameter of the inhibition zone (DIZ) [2]: 13 mm; Activity [3]: Active; Activity [4]: Non-Toxic; fractional inhibitory concentration index (FICI) [5]: 0.53; IC50 [6]: 2.18 µg/mL (≈ 2.47 µM); MIC [6]: 4 µg/mL (≈ 4.52 µM); fractional inhibitory concentration index (FICI) [7]: 0.56; MBIC100 [8]: 32 µg/mL; IC50 [9]: 2.87 µg/mL (≈ 3.25 µM); MIC [9]: 4 µg/mL (≈ 4.52 µM); Activity [10]: inactive; fold change (FC) [11]: 67; fold change (FC) [12]: 2; diameter of the inhibition zone (DIZ) [13]: 13 mm; zone of inhibition at 30 µg/disc [14]: 10 mm; IC50 [15]: 4.36 µg/mL (≈ 4.93 µM); MIC [15]: 8 µg/mL (≈ 9.05 µM); Activity [16]: Active; fractional inhibitory concentration index (FICI) [17]: 0.51; zone of inhibition at 30 µg/disc [18]: 14 mm; fold change (FC) [19]: 17; fold change (FC) [20]: 33; fractional inhibitory concentration index (FICI) [21]: 1; Activity [22]: inactive
